Like-named read-outs stand apart in the source and are kept apart here.
What was measured:
[1] = molecular target: CSP2; assay type: binding, Chilo suppressalis; conditions: for IC50: read-out: CSP2 IC50, displacement of 1-NPN, ligand 2–30 µM; for Ki: read-out: CSP2 Ki, competitive binding with 1-NPN
[2] = molecular target: T1, CSP1 (Chilo suppressalis, UniProt V9PY22); assay type: binding; conditions: for activity at 30 µM: pH 7.4, read-out: CSP1 Intensity %; for IC50: read-out: CSP1 IC50, displacement of 1-NPN, ligand 2–30 µM; for Ki: read-out: CSP1 Ki, competitive binding with 1-NPN
T1 sequence (V9PY22 18-122): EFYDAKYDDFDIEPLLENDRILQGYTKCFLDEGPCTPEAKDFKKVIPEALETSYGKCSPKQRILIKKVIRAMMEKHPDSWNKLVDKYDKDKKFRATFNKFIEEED
In short: (§1)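 Mature CSP cDNA in pET-30a(+), expressed in E. coli, purified, His-tag cleaved with enterokinase. […] Competition: 2 µM protein plus 2 µM 1-NPN in 50 mM Tris–HCl, titrated with 1 mM odorant stock to 2–30 µM final. Excitation 337 nm, emission 400–460 nm, three replicates.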

[3] = molecular target: T2, CSP3 (Chilo suppressalis, UniProt V9PY40); assay type: binding; conditions: for activity at 30 µM: pH 7.4, read-out: CSP3 Intensity %; for IC50: read-out: CSP3 IC50, displacement of 1-NPN, ligand 2–30 µM; for Ki: read-out: CSP3 Ki, competitive binding with 1-NPN
T2 sequence (V9PY40 19-126): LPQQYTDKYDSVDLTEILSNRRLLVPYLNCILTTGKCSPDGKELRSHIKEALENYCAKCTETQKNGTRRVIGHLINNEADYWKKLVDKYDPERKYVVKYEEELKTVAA
In short: as §1

[4] = test system: adult C. suppressalis; conditions: ref Wei et al. 2013, Khuhro et al. 2017a; cited from earlier work

Row | Compound | IC50 [1] | Ki [1] | activity at 30 µM [2] | activity at 30 µM [3] | IC50 [2] | IC50 [3] | further results
1 | C[C@@H]1CC[C@H]2C(C)(C)[C@H]3C[C@@]12CC[C@@]3(C)O [(+)-Cedrol] | 10.7 µM | 9.22 µM | 47.2 ± 1.16% | 45.2 ± 1.9% | – | – | Ki ([1]; listed as (+)-cedrol): ≤ 10 µM
2 | CCCCCCCCCCCC=O [Laurinaldehyde] | 19.3 µM | 16.6 µM | – | – | 11.8 µM | > 30 µM | Ki [2]: 9.16 µM; Ki ([2]; listed as laurinaldehyde): ≤ 10 µM
3 | CC/C=C\CCO [E3-Hexenol] | > 30 µM | – | – | – | > 30 µM | > 30 µM | –
4 | CCC/C=C/CO [E2-hexenol] | > 30 µM | – | – | – | > 30 µM | > 30 µM | –
5 | CCCCCC(C)=O [2-Heptanone] | > 30 µM | – | 49.3 ± 1.89% | 82 ± 3.87% | – | – | –
6 | CCCCCCCCC=O [1-Nonaldehyde] | > 30 µM | – | 74.1% | 75 ± 2.3% | – | – | –
7 | Farnesene | 24 µM | 20.4 µM | – | – | 27.6 µM | > 30 µM | binding affinity class for CSP2 (plant volatiles) ([1]; criteria for plant volatiles): did not show high or moderate binding affinity; binding affinity class for CSP1 (plant volatiles) ([2]; criteria for plant volatiles): did not show high or moderate binding affinity; Ki [2]: 23.3 µM; electroantennographic (EAG) response [4]: significant EAG response; binding affinity class for CSP3 (plant volatiles) ([3]; criteria for plant volatiles): did not show high or moderate binding affinity
8 | CCOC(=O)c1ccccc1 [Ethyl benzoates] | > 30 µM | – | – | – | > 30 µM | > 30 µM | –
9 | OCc1ccccc1 [Benzyl alcohol] | > 30 µM | – | 67.5 ± 2.24% | 84.1 ± 2.96% | – | – | –
10 | CC=CC=CCO [2,4 hexadienol] | 18.4 µM | 15.8 µM | 85.8% | 53.5 ± 1.87% | – | – | –
11 | O=Cc1ccccc1 [Benzaldehyde] | 28.5 µM | 24.5 µM | 34.2 ± 2.35% | 44.2 ± 3.53% | – | – | –
12 | CCC/C=C/C=O [E2-Hexenal] | > 30 µM | – | – | – | > 30 µM | > 30 µM | –
13 | CCCCCCCCCCCC(C)=O [2-Tridecanone] | 24.3 µM | 20.9 µM | 24.8 ± 1.61% | 72.8 ± 2.06% | – | – | –
14 | C=CC(C)=CCC=C(C)C [Ocimene] | > 30 µM | – | – | – | > 30 µM | > 30 µM | –
15 | CCCCCCCCCCCCCC(C)=O [2-Pentadecanone] | 23.6 µM | 20.3 µM | 27.9 ± 2.11% | 67.6 ± 0.91% | – | – | –
16 | CCCCCCCCCCCC(=O)O [Lauric acid] | > 30 µM | – | – | – | > 30 µM | > 30 µM | –
17 | CCCCC/C=C\C/C=C\CCCCCCCC(=O)O [Linoleic acid] | 20.6 µM | 17.7 µM | 55.6 ± 3.45% | 89.17 ± 0.88% | – | – | –
18 | CCCCCCO [Hexyl alcohol] | > 30 µM | – | 64 ± 4.34% | 67.7 ± 3.05% | – | – | –
19 | CCC/C=C/COC(C)=O [E2-Hexenyl acetate] | > 30 µM | – | – | – | > 30 µM | > 30 µM | –
20 | CCCCCC(C)O (stereo not shown) [2-Heptanol] | 10.8 µM | 9.25 µM | 48.9% | 91.8 ± 1.7% | – | – | Ki ([1]; listed as 2-heptanol): ≤ 10 µM

Second part, led by results:

Row | IC50 [1] | Ki [1] | activity at 30 µM [2] | activity at 30 µM [3] | IC50 [2] | IC50 [3] | Compound | further results
21 | 11.1 µM | 9.55 µM | – | – | 17.4 µM | 9.9 µM | CCCCCC/C=C\CCCCCCCC=O [Z9-Hexadecenal] | Ki [2]: 13.5 µM; Ki [3]: 8.86 µM
22 | > 30 µM | – | 73 ± 2.46% | 95.3 ± 1.58% | – | – | CC1=CC[C@H](C(C)C)C=C1 [α-Phellandrene] | –
23 | 20 µM | 17.2 µM | – | – | > 30 µM | 25.1 µM | CCCC/C=C\CCCCCCCCCCCC=O [Z13-Octadecenal] | Ki [3]: 22.5 µM
24 | 20.7 µM | 17.7 µM | – | – | > 30 µM | > 30 µM | CC/C=C\CCO [Z3-Hexenol] | –
25 | 10.3 µM | 8.89 µM | – | – | 20.9 µM | 6.96 µM | CCCC/C=C\CCCCCCCCCC=O [Z11-Hexadecenal] | Ki [2]: 16.2 µM; Ki [3]: 6.23 µM
26 | > 30 µM | – | 58.9 ± 2.59% | 84.7 ± 2.37% | – | – | CCCCCCCC/C=C\CCCCCCCC(=O)O [Oleic acid] | –
27 | > 30 µM | – | 78.2 ± 0.93% | > 100% | – | – | CCCCCCCCCCCCCCCC(=O)O [Palmitic acid] | –
28 | > 30 µM | – | – | – | > 30 µM | > 30 µM | CC/C=C\CCOC(C)=O [Z3-Hexenyl acetate] | –
29 | – | 28.6 µM | – | – | 15.8 µM | > 30 µM | CCC/C=C\C=O [Z2-Hexenal] | Ki [2]: 12.2 µM

— article PMC6159316 (Journal of Insect Science, 2018)
